Screening data (PubChem BioAssay)
Shown are actives, neighbours in structure and some others; about 3.5% of the full set was active somewhere.
MrgX1 ag – activates human MrgX1 receptor signaling; Q96LB2; MrgX1-HEK293 cells, Fluo-4 calcium fluorescence, agonist mode; hits give high values; B-score at 10 µM; 0.44% of 310,000 active;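 active means calcium response B-score plate-corrected fluorescence ratio at least 3 library SD, with starting fluorescence B-score inside 5 SD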
Target sequence (Q96LB2 whole entry, looked up): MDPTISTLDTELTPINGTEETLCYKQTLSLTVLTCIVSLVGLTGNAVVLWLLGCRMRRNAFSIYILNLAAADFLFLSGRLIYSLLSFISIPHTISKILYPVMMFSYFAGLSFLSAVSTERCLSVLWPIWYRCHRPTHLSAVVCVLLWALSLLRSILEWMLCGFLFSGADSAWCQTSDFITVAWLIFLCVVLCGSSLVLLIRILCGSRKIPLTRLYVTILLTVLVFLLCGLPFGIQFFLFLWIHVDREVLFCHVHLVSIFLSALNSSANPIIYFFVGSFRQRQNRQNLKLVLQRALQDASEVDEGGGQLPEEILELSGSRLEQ
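Material: MrgX1-expressing HEK293 cells; input: 15,000 cells per well; doses: test compound given as first of three sequential additions; schedule: overnight plating before 1 h dye loading; technique: Fluo-4 NW calcium-flux fluorescence, kinetic read; evaluation: baseline-normalised fluorescence change ratio, B-scored; control set: plate-wise positive and negative controls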
RGS4 act – potentiators or activators of RGS4; 0.92% of 310,000 active; HEK293 M3R/inducible RGS4, carbachol calcium flux Fluo4; hits give low values; B-score at 10 µM; AID 463111;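 active means B-score of the integrated calcium signal more than 4 SD below the library mean, with starting fluorescence not abnormally high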;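 further: negative B-score means reduced calcium response which marks RGS4 activation or potentiation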
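test system = HEK293 cells with stable M3R and inducible RGS4 | schedule = recording 10 s baseline at 1 Hz, 100 s post-agonist | technique = Fluo4-AM (2 µM) calcium-flux fluorescence, kinetic read | measure = Agonist-evoked peak-minus-minimum fluorescence over baseline, integrated ratio, B score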
MrgX1 allo act – human MrgX1 positive allosteric modulation, primary screen. Q96LB2. MrgX1-HEK293, Fluo-4 calcium flux, FDSS; hits give high values. B-score at 10 µM. 0.63% of 310,000 active. AID 588675;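 active means plate-corrected calcium response at least 3 library SD above typical, normal starting fluorescence, not activating the receptor alone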;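 further: compound read alongside a low EC10 to EC30 dose of BAM8-22 agonist; peak minus trough fluorescence over baseline measured at the second addition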
RGS4 inh – human RGS4 inhibition. P49798. HEK293 M3R/RGS4 inducible, Fluo-4 calcium flux; hits give high values; triggered by carbachol at its EC20. B-score at 10 µM. 0.45% of 310,000 active;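 active means B-score, a plate-corrected calcium signal, over three deviations above library mean, with baseline fluorescence within five deviations of library mean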;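 further: RGS4 expression induced by doxycycline in cells with stable M3 receptor; B-score is computed from the integrated fluorescence ratio over baseline after carbachol; higher B-score means a larger calcium signal and so more RGS4 inhibition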
Target sequence (P49798 whole entry, looked up): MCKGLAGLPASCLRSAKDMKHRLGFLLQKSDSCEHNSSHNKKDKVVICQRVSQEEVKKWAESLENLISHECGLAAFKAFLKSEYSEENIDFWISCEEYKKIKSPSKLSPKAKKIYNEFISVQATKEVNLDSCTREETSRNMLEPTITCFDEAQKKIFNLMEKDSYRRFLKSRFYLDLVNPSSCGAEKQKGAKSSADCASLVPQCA
MrgX1 antagonist – antagonists of human MrgX1 receptor; MRGX1-HEK293 calcium flux, Fluo-4, BAM8-22 antagonism; hits give low values; B-score at 10 µM; 1.3% of 310,000 active; AID 588676;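 active means calcium-response B-score plate-corrected more than 3 library SD below zero, starting fluorescence within 5 deviations, no agonist response on first addition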;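 further: peak minus trough fluorescence over baseline after final BAM8-22 challenge near maximal dose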
RGS4 block valid – RGS4 inhibitor validation | 65% of 1,700 active | HEK293 M3R/RGS4, carbachol calcium Fluo-4 fluorescence; carbachol added at its EC20; 0 = buffer wells, 100 = carbachol control | calcium response, % at 10 µM | shares compounds with RGS4 inh;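 active means duplicate-averaged calcium response above the buffer-only control mean plus 5 SD of those controls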;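 further: integrated fluorescence ratio F max minus min over baseline F0; higher response in RGS4-induced cells means RGS4 inhibition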
RGS4 uninduced – counter-screen for RGS4 inhibitors: effect in non-induced cells. shares compounds with RGS4 inh. HEK293 M3R non-induced, carbachol calcium Fluo-4; submaximal (EC20) carbachol stimulus; buffer wells 0%, carbachol control wells 100%. activity (percent), % at 10 µM. 20% of 1,900 active. AID 493000; call rule not given here;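 further: RGS4 induction absent so cells express M3R without RGS4; higher means more calcium signal and flags a non-specific hit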
RGS4 inh ctr2 – signal in non-induced cells without carbachol, RGS4 inhibitor counter-screen; shares compounds with RGS4 inh; HEK293 M3R/RGS4 non-induced, Fluo-4 calcium, no carbachol; normalised: buffer wells 0%, carbachol wells 100%; calcium response (agonist-mode artifact), % at 10 µM; 22% of 1,900 active;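 active means duplicate-averaged calcium rise in uninduced cells above buffer wells' mean plus 5 SD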
An asterisk follows results filed as active; i = inactive; . = no result given.

SMILES	MrgX1 ag	RGS4 act	MrgX1 allo act	RGS4 inh	MrgX1 antagonist	RGS4 block valid	RGS4 uninduced	RGS4 inh ctr2
Cc1nn(C)c(C(=O)NNC(=S)NC2CCCCC2)c1Br	i	i	i	8.5*	i	23%*	32%*	i
COc1cc(/C=C2\C(=O)ON=C2c2ccc(Cl)cc2)ccc1O	27*	i	i	i	i	.	i	56%*
O=C(O)c1c2c(nc3ccccc13)/C(=C/c1ccc(OC(F)F)cc1)CCC2	i	i	i	i	i	.	.	.
O=C(NNC(=O)c1ccco1)c1csc(N2CCOCC2)n1	i	i	i	i	i	.	.	.
Cc1cc2cc(C)c(NCCNC(=O)c3ccccc3)nc2cc1C	i	i	i	i	i	i	i	i
CC(C)=CCc1c(O)cc2c(=O)c3ccc(O)cc3oc2c1O	i	i	i	11*	i	9.0%*	i	i
CO/N=C/C(c1ccc(Cl)nc1)S(=O)(=O)c1ccccc1 (stereo not given)	i	i	i	i	i	.	.	.
C=CCn1c(O)c(C2=c3ccccc3=NC2=O)c2ccccc21	i	i	i	5.6*	i	12%*	33%*	22%*
COc1ccc(C(c2c(C)[nH]n(-c3ccccc3)c2=O)c2c(C)[nH]n(-c3ccccc3)c2=O)cc1OC	i	i	i	i	i	.	i	i
CC(C)(C)c1ccc(-c2nc(C=O)c3ccccn23)cc1	i	i	i	i	i	.	.	.
CCC1(C)Cc2ccccc2-c2nc(NCCCO)[nH]c(=O)c21 (stereo not given)	i	i	i	i	i	.	39%*	i
COc1ncccc1-c1nnn(-c2ccccc2)n1	i	i	i	i	i	.	.	.
O=C(c1ccco1)N1CCN(c2ncnc3c(-c4ccccc4)nsc23)CC1	i	i	i	i	i	.	i	i
COc1ccccc1/C=C/C=N/n1c(-c2cc(-c3ccccc3)n[nH]2)n[nH]c1=S	i	i	i	7.7*	i	45%*	36%*	i
COc1ccccc1NC(=O)CC1S/C(=N/N=C2\CCCc3ccccc32)NC1=O (stereo not given)	i	i	i	6.1*	i	60%*	62%*	i
Cc1ccc(S(=O)(=O)C2(C(=O)NC3CCCC3)CC2)cc1	i	i	i	i	i	.	.	.
CCOC(=O)c1sc(N2C(=O)C(O)=C(C(=O)c3ccc(C)o3)C2c2cccc([N+](=O)[O-])c2)nc1C (stereo not given)	i	i	i	7.3*	i	24%*	i	i
Cc1sc2ncnc(NCC(O)c3ccccc3)c2c1C (stereo not given)	i	i	i	i	i	.	.	.
N#Cc1ccc(-c2cccs2)nc1SCc1cccnc1	i	i	i	i	i	.	.	.
CCn1c2ccccc2c2cc(/C=N/NC(=O)c3ccccc3)ccc21	i	i	i	i	i	i	i	i
N#Cc1c(NC(=O)CSc2ncn[nH]2)sc2c1CCCCC2	i	i	i	i	i	.	i	i
Cc1ccc(C(CCN(Cc2ccccc2)C(=O)c2ccco2)c2ccco2)cc1 (stereo not given)	i	i	i	i	i	.	.	.
O=C1Nc2ccccc2/C1=C/C(=O)c1cccs1	i	i	i	7.1*	i	14%*	i	i
CCc1ccc(-c2cc(C(=O)N/N=C/c3c[nH]c4ccccc34)[nH]n2)cc1	i	i	i	4.9*	i	i	i	i
COc1cc(OC)cc(-c2cc(N)n(S(=O)(=O)c3cccc4nsnc34)n2)c1	i	i	i	4.8*	i	8.0%*	i	i
SMILES	MrgX1 ag	RGS4 act	MrgX1 allo act	RGS4 inh	MrgX1 antagonist	RGS4 block valid	RGS4 uninduced	RGS4 inh ctr2
O=C(O)c1ccc2c(c1)C(=O)N(c1cccc(C(=O)/C=C/c3ccccc3)c1)C2=O	i	i	i	15*	i	68%*	i	i
Cc1[nH]n(-c2ccccc2)c(=O)c1C(C[N+](=O)[O-])c1ccc(F)cc1 (stereo not given)	i	i	i	i	i	.	i	7.5%*
CCOC(=O)[C@@H]1[C@H]2COc3ccccc3[C@@H]2N2C(=O)N(c3ccc(C)cc3)C(=O)[C@]12C	i	i	i	i	i	.	i	i
CCOC(=O)C1CCN(C(c2cc3c(C)ccc(C)c3[nH]c2=O)c2nnnn2C2CCCCC2)CC1 (stereo not given)	i	i	i	i	i	i	i	i
O=C(Cc1cccs1)N1CCC(c2nc3c(nnn3Cc3ccccc3)c(=O)[nH]2)CC1	i	i	i	i	i	i	i	i
Cn1c2ccccc2c2cc(/C=N/NC(=O)c3cc(O)cc(O)c3)ccc21	i	-7.2*	i	i	i	i	i	i
CC(/C=C1\SC(=Nc2cccnc2)NC1=O)=C\c1ccccc1	i	i	i	i	i	.	.	.
CCOC(=O)C1CCN(C(C(=O)NC2CCCC2)c2ccc(C)cc2)CC1 (stereo not given)	i	i	i	5.3*	i	21%*	i	i
COc1cc2c(cc1OC)C(SC)=NC(C)(C)C2	i	i	i	i	i	.	46%*	i
O=C(Cc1ccc(Br)cc1)N/N=C/c1cccnc1	i	i	i	i	i	.	.	.
CC(=O)Nc1ccc(-n2c(=O)c3ccccc3c3ccccc3c2=O)cc1	i	i	i	i	i	.	.	.
COCc1cc(N2CCOCC2)nc(-c2ccccc2)n1	i	i	i	i	i	.	.	.
